The source of these data is ChEMBL document CHEMBL1138662, “Macrocyclic diacylglycerol-bis-lactones as conformationally constrained analogues of diacylglycerol-lactones. Interactions with protein kinase C” (J Med Chem, 2004).

Each structure is given as a SMILES string.

Data set [1] in a line: Partition coefficient (logP). In kind it is physicochemical. As to conditions: octanol/water.
Data set [2] is described as follows: Displacement of [20-3H]-phorbol 12,13-dibutyrate (PDBU) from recombinant Protein kinase C alpha (C1a/C1b domain) in presence of phosphatidyl serine. An outline of the steps:
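Competition binding: displacement of bound [20-3H]phorbol 12,13-dibutyrate from recombinant PKCα isozyme with phosphatidylserine present. IC50 derived by fitting data to a theoretical noncooperative competitive inhibition curve; binding affinity reported as Ki.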

For `CCCCCCCCCCCCCCCCC/C=C1/CC(CO)(COC(C)=O)OC1=O` (stereo not given), the lipophilicity (logP) in data set [1] was determined as 7.11.

Take `O=C1CCCCCC/C=C2\CC(CO)(CO1)OC2=O` (stereo not given): the logP in data set [1] is -0.08. Further, in data set [2], the Ki stood at 1800 nM.

As to `O=C1CCCCCCCCCCCCCCCCCC/C=C2/CC(CO)(CO1)OC2=O` (stereo not given), in data set [1], the logP amounted to 5.81. Besides, the Ki in data set [2] stood at 10.3 nM.

`CCCCCCCCCCCCCCCCC/C=C1\CC(CO)(COC(C)=O)OC1=O` (stereo not given) gave a logP in data set [1] of 7.11. The Ki in data set [2] was 28 nM.

In turn, `CCCCCCCCCCCCCC(=O)OCC(CO)OC(C)=O` (stereo not given) showed a logP in data set [1] of 5.25. Also, the Ki in data set [2] came to 1000 nM.

As to `O=C1CCCCCCCCCCCCCC/C=C2\CC(CO)(CO1)OC2=O` (stereo not given), in data set [1], the logP was 3.85. In addition, the Ki in data set [2] stood at 12.2 nM.

Molecule `CCCCCCCCCCCCCC(=O)OCC1(CO)CCC(=O)O1` (stereo not given) gave a logP in data set [1] of 4.53. Besides, the Ki in data set [2] came out at 138 nM.

With `O=C1CCCCCCCCCCCCCCCCCC/C=C2\CC(CO)(CO1)OC2=O` (stereo not given), the logP in data set [1] came out at 5.81. Moreover, in data set [2], the Ki was determined as 22 nM.

In data set [1], `O=C1CCCCCCCCCC/C=C2/CC(CO)(CO1)OC2=O` (stereo not given) showed a logP of 1.88. For the same molecule, the Ki in data set [2] was determined as 52.7 nM.

Consider `O=C1CCCCCCCCCCCCCC/C=C2/CC(CO)(CO1)OC2=O` (stereo not given), for which the logP in data set [1] stood at 3.85. In data set [2], the Ki was determined as 6.07 nM.

As to `CCCCCCCCCCCCC/C=C1\CC(CO)(COC(C)=O)OC1=O` (stereo not given), in data set [1], the logP is 5.36. In addition, the Ki in data set [2] came to 77.8 nM.

Regarding `CC(C)CC(C/C=C1/CC(CO)(COC(=O)C(C)(C)C)OC1=O)CC(C)C` (stereo not given), the Ki in data set [2] amounted to 2.9 nM.

Take `CCCCCCCCCCCCC/C=C1/C[C@@](CO)(COC(C)=O)OC1=O` (stereo in doubt): in data set [1], the logP turned out to be 5.36. Besides, the Ki in data set [2] was 35.1 nM.

For the molecule `CCCCCCCCCCCCC/C=C1/C[C@@](CO)(COC(C)=O)OC1=O` (stereo in doubt; 3), the Ki in data set [2] worked out at 35 nM.
